Source: PubChem BioAssay
HDAC3 inhib – HDAC3 deacetylase inhibitors, primary screen, biochemical, fluorescence, cell-free homogeneous | recombinant HDAC3, fluorogenic peptide/trypsin coupled | inhibition, % at 8.3 µM | actives 0.15% (n = 320,000) | AID 2718, 2010; in the data active = inhibition above about 26%, passing the limit was not always enough
FAS-TE inh – FAS thioesterase domain inhibitors, primary screen, biochemical, fluorescence intensity, uHTS; Fatty acid synthase (Homo sapiens), P49327; recombinant FAS-TE, OMFH fluorogenic substrate, fluorescence endpoint; inhibition, % at 15 µM; actives 0.67% (n = 360,000); AID 602261, 2012;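 active = compounds whose normalised, plate-corrected inhibition of enzyme fluorescence in the single-dose primary screen is 50% or more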;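 note: 0% = DMSO with enzyme and 100% = substrate without enzyme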
Target sequence (P49327 whole entry, looked up, the tested form may be a part): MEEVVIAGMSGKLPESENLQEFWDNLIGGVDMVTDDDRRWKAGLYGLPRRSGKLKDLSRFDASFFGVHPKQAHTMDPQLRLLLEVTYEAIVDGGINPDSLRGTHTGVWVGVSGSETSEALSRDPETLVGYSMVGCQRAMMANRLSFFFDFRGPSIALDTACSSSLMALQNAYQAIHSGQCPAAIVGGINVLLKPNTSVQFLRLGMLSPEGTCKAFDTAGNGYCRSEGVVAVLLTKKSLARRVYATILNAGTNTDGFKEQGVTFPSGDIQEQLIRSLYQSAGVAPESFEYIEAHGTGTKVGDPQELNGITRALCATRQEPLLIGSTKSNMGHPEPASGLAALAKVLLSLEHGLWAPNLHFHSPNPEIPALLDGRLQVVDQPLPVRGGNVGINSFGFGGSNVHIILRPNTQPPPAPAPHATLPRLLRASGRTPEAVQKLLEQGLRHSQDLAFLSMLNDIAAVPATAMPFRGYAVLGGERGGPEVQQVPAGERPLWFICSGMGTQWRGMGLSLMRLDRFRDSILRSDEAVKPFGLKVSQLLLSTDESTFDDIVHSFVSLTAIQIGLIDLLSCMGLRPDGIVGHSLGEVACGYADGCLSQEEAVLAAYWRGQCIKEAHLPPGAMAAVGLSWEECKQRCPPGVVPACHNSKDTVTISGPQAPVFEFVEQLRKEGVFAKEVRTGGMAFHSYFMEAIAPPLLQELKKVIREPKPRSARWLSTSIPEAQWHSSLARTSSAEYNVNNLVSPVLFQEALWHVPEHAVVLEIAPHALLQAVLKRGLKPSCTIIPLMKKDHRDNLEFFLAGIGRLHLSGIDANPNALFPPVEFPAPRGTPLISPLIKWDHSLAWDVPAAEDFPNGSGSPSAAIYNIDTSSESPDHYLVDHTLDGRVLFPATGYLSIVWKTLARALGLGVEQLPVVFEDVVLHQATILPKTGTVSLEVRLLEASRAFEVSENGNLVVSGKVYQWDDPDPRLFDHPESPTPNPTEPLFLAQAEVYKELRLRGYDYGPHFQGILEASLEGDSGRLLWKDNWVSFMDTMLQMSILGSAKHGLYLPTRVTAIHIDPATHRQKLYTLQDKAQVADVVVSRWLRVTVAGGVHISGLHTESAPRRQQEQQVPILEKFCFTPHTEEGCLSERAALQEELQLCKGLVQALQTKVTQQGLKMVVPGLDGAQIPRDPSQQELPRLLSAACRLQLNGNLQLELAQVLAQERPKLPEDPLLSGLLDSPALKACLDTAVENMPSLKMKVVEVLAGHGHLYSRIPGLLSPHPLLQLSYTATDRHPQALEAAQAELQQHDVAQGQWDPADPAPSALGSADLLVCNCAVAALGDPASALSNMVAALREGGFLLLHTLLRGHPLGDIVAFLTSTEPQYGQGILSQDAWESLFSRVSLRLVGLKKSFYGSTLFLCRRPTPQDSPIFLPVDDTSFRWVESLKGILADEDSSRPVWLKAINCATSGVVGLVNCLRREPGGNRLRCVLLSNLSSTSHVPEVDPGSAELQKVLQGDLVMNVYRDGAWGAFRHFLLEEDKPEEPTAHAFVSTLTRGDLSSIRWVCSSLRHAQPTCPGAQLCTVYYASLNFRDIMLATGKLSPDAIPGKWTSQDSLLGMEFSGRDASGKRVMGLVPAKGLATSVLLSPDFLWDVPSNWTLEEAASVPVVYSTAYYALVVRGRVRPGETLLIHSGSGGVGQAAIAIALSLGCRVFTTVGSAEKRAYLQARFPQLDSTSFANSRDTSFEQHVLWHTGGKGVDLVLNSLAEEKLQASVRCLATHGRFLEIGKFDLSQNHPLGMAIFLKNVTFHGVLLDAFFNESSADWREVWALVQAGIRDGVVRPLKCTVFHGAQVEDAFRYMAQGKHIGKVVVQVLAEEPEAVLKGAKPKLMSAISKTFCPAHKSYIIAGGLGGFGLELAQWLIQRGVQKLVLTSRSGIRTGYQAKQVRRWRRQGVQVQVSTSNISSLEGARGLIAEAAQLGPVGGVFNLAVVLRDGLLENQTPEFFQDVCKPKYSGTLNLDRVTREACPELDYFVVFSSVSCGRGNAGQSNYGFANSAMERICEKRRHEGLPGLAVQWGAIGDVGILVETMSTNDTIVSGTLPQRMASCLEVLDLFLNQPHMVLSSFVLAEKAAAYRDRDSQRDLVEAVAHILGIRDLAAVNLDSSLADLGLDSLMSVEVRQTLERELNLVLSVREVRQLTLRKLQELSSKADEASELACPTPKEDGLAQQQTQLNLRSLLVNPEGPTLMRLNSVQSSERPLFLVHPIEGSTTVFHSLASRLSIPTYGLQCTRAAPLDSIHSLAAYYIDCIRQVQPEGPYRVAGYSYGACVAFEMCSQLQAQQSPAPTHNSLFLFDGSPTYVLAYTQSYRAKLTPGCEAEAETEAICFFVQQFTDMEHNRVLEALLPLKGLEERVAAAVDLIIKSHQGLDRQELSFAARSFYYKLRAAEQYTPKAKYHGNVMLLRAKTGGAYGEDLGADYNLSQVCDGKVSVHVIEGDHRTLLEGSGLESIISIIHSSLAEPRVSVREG
Rtt109 HAT inh – inhibitors of C. albicans Rtt109/Vps75 HAT, primary screen, biochemical, ThioGlo CoA-SH fluorescence, plate reader | purified Rtt109/Vps75, 4 h | inhibition, % at 34.9 µM | actives 0.16% (n = 330,000);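 active = inhibition of at least 50% in every replicate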
M18AAP inhibitor – PfM18AAP inhibitors, malaria aminopeptidase, primary screen, biochemical, QFRET, recombinant enzyme | H-Glu-NHMec fluorogenic cleavage | actives 1.2% (n = 290,000) | AID 1822, 2009 | M18 aspartyl aminopeptidase (Plasmodium falciparum 3D7) | inhibition, % at 7.35 µM;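 active = inhibition above the campaign mean inhibition over all tested compounds plus 3 SD, cut at about 28% in these data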;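 note: 0% = plate median of test compound wells and 100% = 2 mM ZnCl2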
ALR inh – inhibitors of human ALR sulfhydryl oxidase, primary screen, biochemical, H2O2 detection, HRP-luminol luminescence, single point. actives 3.8% (n = 290,000). purified ALR, DTT oxidation. inhibition, % (test concentration not listed). FAD-linked sulfhydryl oxidase ALR (Homo sapiens), P55789;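 active = mean replicate inhibition above about 79%, with every replicate also reaching it, limit read from the data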
UCH37 inh – inhibitors of human UCH37 deubiquitinase, primary screen, biochemical, Ub-AMC cleavage, fluorescence. Ubiquitin carboxyl-terminal hydrolase isozyme L5 (Homo sapiens), Q9Y5K5. purified proteasome/UCH37. inhibition, % (test concentration not listed). actives 0.33% (n = 330,000). AID 588478, 2011;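 active = mean inhibition over replicate wells above about 20%, limit read from the data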;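 note: 0% = compound-free wells with enzyme and 100% = wells lacking proteasome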
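Signal – fluorescence, ex 355 nm, em 460 nm · System – Proteasome-bound UCH37 · Input – 0.15 nM proteasome as dispensed · Timing – 30 min preincubation with enzyme, 25 min cleavage at room temperature · Read-out basis – percent inhibition of cleavage signal versus uninhibited and no-proteasome wells · Medium – Tris-HCl pH 7.4 with ATP-MgCl2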
* marks the source's active call; other numbers are inactive results; · = no result given; + = active, no number. An excerpt weighted towards active compounds, which were near 4.6% of everything screened.

SMILES	HDAC3 inhib	FAS-TE inh	Rtt109 HAT inh	M18AAP inhibitor	ALR inh	UCH37 inh
COc1cc(/C=N/NC(=O)c2cc(-c3ccco3)nc3ccccc23)cc(OC)c1O	-5	-1	-5	12	97*	·
O=C(CNC(=O)C12CC3CC(CC(C3)C1)C2)NN=Cc1ccccn1	·	·	·	·	·	0
O=C(Nc1ccc2c(c1)OCCO2)Nc1ccc2c(c1)OCO2	0	-4	-3	0	-2	1
CCOC(=O)c1c(N)sc2c(O)c(Br)ccc12	2	0	3	27	98*	1
Cc1ccc(C(=O)NCCCNC(=O)c2ccccn2)cc1	-5	-4	-4	2	-7	4
Cc1nc(SCC(=O)c2ccc(F)cc2)c([N+](=O)[O-])[nH]1	2	-6	7	9	93*	1
O=C(Cn1c(C(F)(F)F)nc2ccccc21)c1ccc(F)cc1	4	4	0	5	92*	2
CC(=NNC(=O)CCCNc1cccc(C)c1)c1ccncc1	·	·	·	·	·	2
NC(=O)c1c(NC(=S)Nc2ccccc2)sc2c1CCCC2	3	2	13	26	-20	-24
COC(=O)CNC(=O)COC(=O)c1ccc(OC)c([N+](=O)[O-])c1	-1	-3	-3	-8	-8	2
Cc1c(C(=O)NCc2ccccc2)oc2c1C(=O)CCC2	4	0	-14	-10	-12	25*
O=C(CSc1nnc(CNC(=O)c2c(F)cccc2F)o1)c1ccccc1	8	-7	6	7	62	2
Cc1ccc(CNc2ccc(N3CCOCC3)c(Cl)c2)cc1	0	12	8	2	35	-1
S=c1[nH]nc(-c2ccco2)n1N=C/C=C/c1ccccc1	·	·	·	·	·	7
COCCNC(=S)Nc1ccc(N2CCOCC2)c(S(=O)(=O)Nc2ccc(Cl)cc2)c1	·	-3	·	·	·	·
O=C(Nc1nc2ccccc2s1)c1ccc(F)cc1	-7	4	-17	6	-6	3
CC(=NNS(=O)(=O)c1ccc(C)cc1)c1c[nH]c2ccccc12	·	·	·	·	·	1
O=C(NN=Cc1ccco1)C1CC1c1ccccc1 (centres undefined)	·	·	·	·	·	4
O=C(Nc1ccccc1F)c1ccc(Cn2cc(Cl)cn2)cc1	5	0	-3	4	100*	0
COc1cccc(Nc2ccccc2C(=O)O)c1	-2	-6	3	5	99*	2
CCc1nnc2n1N=C(c1ccc([N+](=O)[O-])cc1)CS2	9	3	2	5	97*	5
Oc1ccccc1C=Nn1c(-c2cccs2)n[nH]c1=S	·	·	·	·	·	1
CCCOc1ccc(CSC2=NCCN2)cc1[N+](=O)[O-]	0	-6	1	4	99*	-2
CC(C)C[C@H](NC(=O)c1nc[nH]c1C(=O)NC1CCN(C(=O)OC(C)(C)C)CC1)C(=O)OC(C)(C)C	22	20	-2	4	·	4
Cc1ccc(C=NNC(=O)CSc2nc3nc(C)cc(C)n3n2)cc1	·	·	·	·	·	5
SMILES	HDAC3 inhib	FAS-TE inh	Rtt109 HAT inh	M18AAP inhibitor	ALR inh	UCH37 inh
COc1ccc(-c2nc(CS(=O)CC(=O)NCc3ccco3)c(C)o2)cc1 (centres undefined)	-3	-10	2	7	99*	-1
Cc1ccc(NC(=O)CN2C(=O)N/C(=C/c3cccn3-c3ccc(C(=O)O)cc3)C2=O)cc1	6	-12	14	5	97*	21*
O=C(O)c1ccc(COc2c(F)c(F)c(F)c(F)c2F)o1	5	-8	-8	22	96*	3
CCCOc1ccc(C(=O)NN=Cc2c[nH]c3ccc(Br)cc23)cc1	·	·	·	·	·	-4
NC(=O)NN=Cc1c(F)c(F)c(F)c(F)c1F	·	·	·	·	·	3
COc1ccccc1C(=O)NCCC(=O)N1CCN(c2ccccc2O)CC1	0	-5	0	·	91*	-1
COc1cc(C=NNC(=O)C2COc3ccccc3O2)cc(OC)c1OC (centres undefined)	·	·	·	·	·	-1
O=C1NN(c2cccc(Br)c2)C(=O)/C1=C\c1ccccc1	2	-4	-2	10	89*	3
